Measurements from ChEMBL document CHEMBL2311362, “Fragment-based discovery of novel and selective mPGES-1 inhibitors Part 1: identification of sulfonamido-1,2,3-triazole-4,5-dicarboxylic acid” (Bioorg Med Chem Lett, 2013).
Calls of active or inactive are those of the source. The rule behind the calls is not given here.

How the values were obtained:
[1] = target: T1, Prostaglandin E synthase (Homo sapiens) (UniProt O14684); assay: Inhibition of human recombinant mPGES1 using PGH2 as substrate at 10 uM incubated for 5 mins prior to substrate addition measured after 5 mins by HPLC analysis
T1 sequence (whole entry): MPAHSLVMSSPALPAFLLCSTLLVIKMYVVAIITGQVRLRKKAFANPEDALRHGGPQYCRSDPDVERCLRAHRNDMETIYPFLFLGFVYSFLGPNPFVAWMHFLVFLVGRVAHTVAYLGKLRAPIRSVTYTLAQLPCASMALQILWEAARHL
Procedure, shortened: (§1)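 mPGES-1 inhibition measured at 10 µM test compound, run with and without 0.1% Triton X-100, following a previously published protocol. Reported as % inhibition.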

[2] = target: T1, Prostaglandin E synthase (Homo sapiens); assay: Inhibition of human recombinant mPGES1 using PGH2 as substrate at 10 uM incubated for 5 mins prior to substrate addition measured after 5 mins by HPLC analysis in presence of triton-X-100; procedure, shortened: as §1
[3] = target: T2, Prostaglandin G/H synthase 2 (Homo sapiens) (UniProt P35354); assay: Inhibition of human recombinant COX2 using arachidonic acid as substrate at 1 mM incubated for 10 mins prior to substrate addition measured for 2 mins by enzyme immunoassay
T2 sequence (whole entry): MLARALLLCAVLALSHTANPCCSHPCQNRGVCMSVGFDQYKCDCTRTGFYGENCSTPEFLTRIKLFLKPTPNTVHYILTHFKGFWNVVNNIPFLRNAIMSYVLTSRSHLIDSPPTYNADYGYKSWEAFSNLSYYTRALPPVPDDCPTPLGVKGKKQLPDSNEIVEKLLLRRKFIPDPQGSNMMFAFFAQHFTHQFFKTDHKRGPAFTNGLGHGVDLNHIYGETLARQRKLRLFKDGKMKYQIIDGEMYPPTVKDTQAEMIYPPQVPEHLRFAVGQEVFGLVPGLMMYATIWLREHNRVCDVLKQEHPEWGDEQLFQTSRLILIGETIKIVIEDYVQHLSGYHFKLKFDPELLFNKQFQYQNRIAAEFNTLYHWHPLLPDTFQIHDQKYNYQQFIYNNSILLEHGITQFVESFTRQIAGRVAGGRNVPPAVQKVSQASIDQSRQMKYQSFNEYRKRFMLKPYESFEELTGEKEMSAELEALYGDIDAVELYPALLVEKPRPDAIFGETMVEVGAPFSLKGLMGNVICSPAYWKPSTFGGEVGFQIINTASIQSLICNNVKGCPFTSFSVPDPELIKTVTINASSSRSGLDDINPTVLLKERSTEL

[4] = Selectivity index, ratio of IC50 for ovine COX1 to IC50 for mPGES1 (unknown origin)
[5] = target: T3, Prostaglandin E synthase (Homo sapiens, UniProt O14684); assay: Inhibition of mPGES1 (unknown origin) using PGH2 as substrate incubated for 30 mins prior to substrate addition by PGH2-coupled spectrophotometric analysis
T3 sequence (O14684 whole entry): T1 sequence (whole entry)
Procedure, shortened: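 Two-enzyme coupled assay. 110 nM mPGES-1 and 220 nM 15-PGDH in 200 µL buffer (50 mM Tris-HCl pH 7.5, 50 µM PMA, 2 mM reduced glutathione, 1 mM NAD+, 0.1 mM DTT), compound added in 1 µL DMSO, preincubated 30 min. Started with cold PGH2 (14 µM final). NADH read by fluorescence, excitation 340 nm, emission 468 nm. IC50 from varying concentrations.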

[6] = target: T1, Prostaglandin E synthase (Homo sapiens); assay: Ratio of MK886 IC50 to compound IC50 for mPGES1 (unknown origin)
[7] = target: T4, Prostaglandin G/H synthase 1 (Ovis aries) (UniProt P05979); assay: Inhibition of ovine COX1 using PGH2 as substrate at 1 mM incubated for 10 mins prior to substrate addition measured for 2 mins by enzyme immunoassay; details: in the assay text read “arachidonic acid” for “PGH2”
T4 sequence (whole entry): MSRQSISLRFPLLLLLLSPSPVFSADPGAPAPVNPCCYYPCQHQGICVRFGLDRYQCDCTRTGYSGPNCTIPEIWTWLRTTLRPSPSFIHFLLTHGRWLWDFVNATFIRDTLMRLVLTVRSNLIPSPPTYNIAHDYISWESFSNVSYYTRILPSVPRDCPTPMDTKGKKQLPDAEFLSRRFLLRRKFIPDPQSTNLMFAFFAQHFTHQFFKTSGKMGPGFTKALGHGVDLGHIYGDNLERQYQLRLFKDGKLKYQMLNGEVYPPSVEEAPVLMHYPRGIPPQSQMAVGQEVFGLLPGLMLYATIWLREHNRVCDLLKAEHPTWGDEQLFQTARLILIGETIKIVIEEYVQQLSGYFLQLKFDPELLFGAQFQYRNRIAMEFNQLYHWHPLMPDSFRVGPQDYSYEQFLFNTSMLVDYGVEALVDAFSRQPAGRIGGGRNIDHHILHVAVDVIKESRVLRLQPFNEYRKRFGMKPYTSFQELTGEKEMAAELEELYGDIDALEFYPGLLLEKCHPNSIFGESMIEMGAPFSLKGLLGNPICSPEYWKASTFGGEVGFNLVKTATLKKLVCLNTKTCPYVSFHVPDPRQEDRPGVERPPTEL
Procedure, shortened: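 COX-1 (purified ovine) or COX-2 (purified human recombinant) preincubated with test compound 10 min at 37 °C, then tested at 1 mM. Prostanoid product quantified by enzyme immunoassay with a broadly specific antibody that binds all major prostaglandins (COX inhibitor screening kit).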

[8] = Inhibition of rat mPGES1 expressed in CHOK21 cells using [3H]PGH2 as substrate by radio-HPLC analysis; type: cell-based

| IC50 [5] [µM] | SMILES | other results |
| --- | --- | --- |
| 1.1 | O=C(O)c1nnn(CCN(c2ccccc2)S(=O)(=O)c2ccccc2)c1C(=O)O | inhibition [1]: 69.1%; inhibition [2]: 18.1%; inhibition [3]: inactive; Ratio IC50 [4]: 1000; Ratio IC50 [6]: 3.5; inhibition [7]: 50% |
| 23.3 | NC(=O)c1nnn(CCNS(=O)(=O)c2ccccc2)c1C(N)=O | – |
| 4.1 | O=C(O)c1nnn(CCNS(=O)(=O)c2ccccc2)c1C(=O)O | – |
| 4.2 | Cc1ccc(S(=O)(=O)NCCn2nnc(C(=O)O)c2C(=O)O)cc1 | – |
| 12.9 | COC(=O)c1nnn(CCNS(=O)(=O)c2ccccc2)c1C(=O)OC | – |
| 3.8 | CCCN(CCn1nnc(C(=O)O)c1C(=O)O)S(=O)(=O)c1ccc(C)cc1 | – |
| 10.3 | CS(=O)(=O)NCCn1nnc(C(=O)O)c1C(=O)O | – |

More lines, now with the values behind:

| SMILES | IC50 [5] [µM] | other results |
| --- | --- | --- |
| CN(CCn1nnc(C(=O)O)c1C(=O)O)S(=O)(=O)c1ccccc1 | 4 | – |
| CC(C)c1ccc2c(c1)c(SC(C)(C)C)c(CC(C)(C)C(=O)O)n2Cc1ccc(Cl)cc1 | – | IC50 [8]: 3.2 µM |
| Cc1ccc(S(=O)(=O)NCn2nnc(C(=O)O)c2C(=O)O)cc1 | 6.9 | – |
| O=C(O)c1nnn(CCNS(=O)(=O)c2ccccc2C(F)(F)F)c1C(=O)O | 3.3 | – |
| O=C(O)c1nnn(CCNS(=O)(=O)c2cccc(C(F)(F)F)c2)c1C(=O)O | 4.4 | – |
| CCS(=O)(=O)NCCn1nnc(C(=O)O)c1C(=O)O | 9.7 | – |
| Cc1ccc(S(=O)(=O)NCCCn2nnc(C(=O)O)c2C(=O)O)cc1 | 6.3 | – |
